According to ChEMBL document CHEMBL4261530, “Rational design and synthesis of novel phenylsulfonyl-benzamides as anti-prostate cancer agents” (Medchemcomm, 2017):
Values belong to the molecule of their own block, whether it stands above or below them.

Key:
DU-145 [1] = assay: Potency index, ratio of enzalutamide IC50 to test compound IC50 for human DU145 cells; format: functional
LNCaP [2] = assay: Antiproliferative activity against human LNCAP cells after 96 hrs by propidium iodide staining-based fluorescence assay; format: functional, cell-based
DU-145 [3] = assay: Antiproliferative activity against human DU145 cells after 96 hrs by propidium iodide staining-based fluorescence assay; format: functional, cell-based
CWR22R [4] = assay: Potency index, ratio of enzalutamide IC50 to test compound IC50 for human 22Rv1 cells; format: functional
VCaP [5] = assay: Potency index, ratio of enzalutamide IC50 to test compound IC50 for human VCaP cells; format: functional
LNCaP [6] = assay: Potency index, ratio of enzalutamide IC50 to test compound IC50 for human LNCAP cells; format: functional
VCaP [7] = assay: Antiproliferative activity against human VCaP cells after 96 hrs by propidium iodide staining-based fluorescence assay; format: functional, cell-based
CWR22R [8] = assay: Antiproliferative activity against human 22Rv1 cells after 96 hrs by propidium iodide staining-based fluorescence assay; format: functional, cell-based
HEK293 = assay: Cytotoxicity against HEK293 cells assessed as reduction in cell viability at 10 uM after 24 hrs by CellTiter-Blue assay relative to control; format: cell-based; details: human, hek293, 24 h
In short: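 HEK293 cells in DMEM with 10% FBS and 2 mM L-glutamine, seeded at 100,000 cells/ml and treated after 24 h at 10 µM for 24 h. […] Cell Titer Blue added for 2 h at 37°C, fluorescence read at 560/590 nm.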

SMILES: O=C(Nc1ccc(C(F)(F)F)cc1)c1ccc(Sc2ccc(O)cc2)cc1
Ratio IC50 (DU-145 [1]): <=8
Activity (LNCaP [2]): Dose-dependent effect
Activity (DU-145 [3]): Dose-dependent effect
Ratio IC50 (CWR22R [4]): <=8
Ratio IC50 (VCaP [5]): <=8
Ratio IC50 (LNCaP [6]): <=8
Activity (VCaP [7]): Dose-dependent effect
Activity (CWR22R [8]): Dose-dependent effect

SMILES: N#Cc1ccc(NC(=O)c2ccc(Sc3cccc(C(F)(F)F)c3)cc2)cc1C(F)(F)F
Ratio IC50 (DU-145 [1]): <=8
Activity (LNCaP [2]): Dose-dependent effect
Activity (DU-145 [3]): Dose-dependent effect
Ratio IC50 (CWR22R [4]): <=8
Ratio IC50 (VCaP [5]): <=8
Ratio IC50 (LNCaP [6]): <=8
Activity (VCaP [7]): Dose-dependent effect
Activity (CWR22R [8]): Dose-dependent effect

SMILES: O=C(Nc1ccc(C(F)(F)F)cc1)c1ccc(S(=O)(=O)c2ccc(O)cc2)cc1
Ratio IC50 (DU-145 [1]): <=8
Activity (LNCaP [2]): Dose-dependent effect
Activity (DU-145 [3]): Dose-dependent effect
Ratio IC50 (CWR22R [4]): <=8
Ratio IC50 (VCaP [5]): <=8
Ratio IC50 (LNCaP [6]): <=8
Activity (VCaP [7]): Dose-dependent effect
Activity (CWR22R [8]): Dose-dependent effect

SMILES: O=C(Nc1cccc(S(F)(F)(F)(F)F)c1)c1ccc(Sc2ccc(O)cc2)cc1
Ratio IC50 (DU-145 [1]): <=8
Activity (LNCaP [2]): Dose-dependent effect
Activity (DU-145 [3]): Dose-dependent effect
Ratio IC50 (CWR22R [4]): <=8
Ratio IC50 (VCaP [5]): <=8
Ratio IC50 (LNCaP [6]): <=8
Activity (VCaP [7]): Dose-dependent effect
Activity (CWR22R [8]): Dose-dependent effect

SMILES: O=C(Nc1cc(C(F)(F)F)cc(C(F)(F)F)c1)c1ccc(Sc2ccc(O)cc2)cc1
Ratio IC50 (DU-145 [1]): <=8
Activity (LNCaP [2]): Dose-dependent effect
Activity (DU-145 [3]): Dose-dependent effect
Ratio IC50 (CWR22R [4]): <=8
Ratio IC50 (VCaP [5]): <=8
Ratio IC50 (LNCaP [6]): <=8
Activity (VCaP [7]): Dose-dependent effect
Activity (CWR22R [8]): Dose-dependent effect

SMILES: O=C(Nc1cc(C(F)(F)F)ccc1C(F)(F)F)c1ccc(S(=O)(=O)c2ccc(O)cc2)cc1
Ratio IC50 (DU-145 [1]): <=8
Activity (LNCaP [2]): Dose-dependent effect
Activity (DU-145 [3]): Dose-dependent effect
Ratio IC50 (CWR22R [4]): <=8
Ratio IC50 (VCaP [5]): <=8
Ratio IC50 (LNCaP [6]): <=8
Activity (VCaP [7]): Dose-dependent effect
Activity (CWR22R [8]): Dose-dependent effect

SMILES: O=C(Nc1cccc(C(F)(F)F)c1)c1ccc(Sc2cccc(C(F)(F)F)c2)cc1
Ratio IC50 (DU-145 [1]): <=8
Activity (LNCaP [2]): Dose-dependent effect
Activity (DU-145 [3]): Dose-dependent effect
Ratio IC50 (CWR22R [4]): <=8
Ratio IC50 (VCaP [5]): <=8
Ratio IC50 (LNCaP [6]): <=8
Activity (VCaP [7]): Dose-dependent effect
Activity (CWR22R [8]): Dose-dependent effect

SMILES: N#Cc1ccc(NC(=O)c2ccc(Sc3ccc(O)cc3)cc2)cc1C(F)(F)F
Ratio IC50 (DU-145 [1]): <=8
Activity (LNCaP [2]): Dose-dependent effect
Activity (DU-145 [3]): Dose-dependent effect
Ratio IC50 (CWR22R [4]): <=8
Ratio IC50 (VCaP [5]): <=8
Ratio IC50 (LNCaP [6]): <=8
Activity (VCaP [7]): Dose-dependent effect
Activity (CWR22R [8]): Dose-dependent effect

SMILES: O=C(Nc1cccc(S(F)(F)(F)(F)F)c1)c1ccc(S(=O)(=O)c2ccc(O)cc2)cc1
Ratio IC50 (DU-145 [1]): <=8
Activity (LNCaP [2]): Dose-dependent effect
Activity (DU-145 [3]): Dose-dependent effect
Ratio IC50 (CWR22R [4]): <=8
Ratio IC50 (VCaP [5]): <=8
Ratio IC50 (LNCaP [6]): <=8
Activity (VCaP [7]): Dose-dependent effect
Activity (CWR22R [8]): Dose-dependent effect

SMILES: O=C(Nc1ccccc1C(F)(F)F)c1ccc(Sc2ccc(O)cc2)cc1
Ratio IC50 (DU-145 [1]): <=8
Activity (LNCaP [2]): Dose-dependent effect
Activity (DU-145 [3]): Dose-dependent effect
Ratio IC50 (CWR22R [4]): <=8
Ratio IC50 (VCaP [5]): <=8
Ratio IC50 (LNCaP [6]): <=8
Activity (VCaP [7]): Dose-dependent effect
Activity (CWR22R [8]): Dose-dependent effect

SMILES: O=C(Nc1cccc(C(F)(F)F)c1)c1ccc(S(=O)(=O)c2ccc(O)cc2)cc1
Ratio IC50 (DU-145 [1]): <=8
Activity (LNCaP [2]): Dose-dependent effect
Activity (DU-145 [3]): Dose-dependent effect
Ratio IC50 (CWR22R [4]): <=8
Ratio IC50 (VCaP [5]): <=8
Ratio IC50 (LNCaP [6]): <=8
Activity (VCaP [7]): Dose-dependent effect
Activity (CWR22R [8]): Dose-dependent effect

SMILES: O=C(Nc1cccc(C(F)(F)F)c1)c1ccc(Sc2ccc(O)cc2)cc1
Ratio IC50 (DU-145 [1]): <=8
Activity (LNCaP [2]): Dose-dependent effect
Activity (DU-145 [3]): Dose-dependent effect
Ratio IC50 (CWR22R [4]): <=8
Ratio IC50 (VCaP [5]): <=8
Ratio IC50 (LNCaP [6]): <=8
Activity (VCaP [7]): Dose-dependent effect
Activity (CWR22R [8]): Dose-dependent effect

SMILES: O=C(Nc1cc(C(F)(F)F)cc(C(F)(F)F)c1)c1ccc(S(=O)(=O)c2ccc(O)cc2)cc1
Ratio IC50 (DU-145 [1]): <=8
Activity (LNCaP [2]): Dose-dependent effect
Activity (DU-145 [3]): Dose-dependent effect
Ratio IC50 (CWR22R [4]): <=8
Ratio IC50 (VCaP [5]): <=8
Ratio IC50 (LNCaP [6]): <=8
Activity (VCaP [7]): Dose-dependent effect
Activity (CWR22R [8]): Dose-dependent effect

SMILES: N#Cc1ccc(NC(=O)c2ccc(S(=O)(=O)c3ccc(O)cc3)cc2)cc1C(F)(F)F
Ratio IC50 (DU-145 [1]): <=8
Activity (LNCaP [2]): Dose-dependent effect
Activity (DU-145 [3]): Dose-dependent effect
Ratio IC50 (CWR22R [4]): <=8
Ratio IC50 (VCaP [5]): <=8
Ratio IC50 (LNCaP [6]): <=8
Activity (VCaP [7]): Dose-dependent effect
Activity (CWR22R [8]): Dose-dependent effect

SMILES: O=C(Nc1ccccc1C(F)(F)F)c1ccc(S(=O)(=O)c2ccc(O)cc2)cc1
Ratio IC50 (DU-145 [1]): <=8
Activity (LNCaP [2]): Dose-dependent effect
Activity (DU-145 [3]): Dose-dependent effect
Ratio IC50 (CWR22R [4]): <=8
Ratio IC50 (VCaP [5]): <=8
Ratio IC50 (LNCaP [6]): <=8
Activity (VCaP [7]): Dose-dependent effect
Activity (CWR22R [8]): Dose-dependent effect

SMILES: O=C(Nc1ccccc1C(F)(F)F)c1ccc([S+]([O-])c2ccc(O)cc2)cc1 (configuration not stated)
Activity (LNCaP [2]): Dose-dependent effect
Activity (DU-145 [3]): Dose-dependent effect
Activity (VCaP [7]): Dose-dependent effect
Activity (CWR22R [8]): Dose-dependent effect

SMILES: O=C(Nc1ccc(S(F)(F)(F)(F)F)cc1)c1ccc([S+]([O-])c2ccc(O)cc2)cc1 (configuration not stated)
Ratio IC50 (DU-145 [1]): <=8
Activity (LNCaP [2]): Dose-dependent effect
Activity (DU-145 [3]): Dose-dependent effect
Ratio IC50 (CWR22R [4]): <=8
Ratio IC50 (VCaP [5]): <=8
Ratio IC50 (LNCaP [6]): <=8
Activity (VCaP [7]): Dose-dependent effect
Activity (CWR22R [8]): Dose-dependent effect

SMILES: O=C(Nc1cc(C(F)(F)F)ccc1C(F)(F)F)c1ccc(Sc2ccc(O)cc2)cc1
Ratio IC50 (DU-145 [1]): <=8
Activity (LNCaP [2]): Dose-dependent effect
Activity (DU-145 [3]): Dose-dependent effect
Ratio IC50 (CWR22R [4]): <=8
Activity (HEK293): Toxic
Ratio IC50 (VCaP [5]): <=8
Ratio IC50 (LNCaP [6]): <=8
Activity (VCaP [7]): Dose-dependent effect
Activity (CWR22R [8]): Dose-dependent effect

SMILES: O=C(Nc1ccc([N+](=O)[O-])c(C(F)(F)F)c1)c1ccc(S(=O)(=O)c2ccc(O)cc2)cc1
Ratio IC50 (DU-145 [1]): <=8
Activity (LNCaP [2]): Dose-dependent effect
Activity (DU-145 [3]): Dose-dependent effect
Ratio IC50 (CWR22R [4]): <=8
Ratio IC50 (VCaP [5]): <=8
Ratio IC50 (LNCaP [6]): <=8
Activity (VCaP [7]): Dose-dependent effect
Activity (CWR22R [8]): Dose-dependent effect

IC50 (LNCaP [2]): Nd(Insoluble)
IC50 (DU-145 [3]): Nd(Insoluble)
IC50 (VCaP [7]): Nd(Insoluble)
SMILES: O=C(Nc1cccc(C(F)(F)F)c1)c1ccc(S(=O)(=O)c2cccc(C(F)(F)F)c2)cc1
IC50 (CWR22R [8]): Nd(Insoluble)

SMILES: N#Cc1ccc(NC(=O)c2ccc(S(=O)(=O)c3cccc(C(F)(F)F)c3)cc2)cc1C(F)(F)F
Ratio IC50 (DU-145 [1]): <=8
Activity (LNCaP [2]): Dose-dependent effect
Activity (DU-145 [3]): Dose-dependent effect
Ratio IC50 (CWR22R [4]): <=8
Ratio IC50 (VCaP [5]): <=8
Ratio IC50 (LNCaP [6]): <=8
Activity (VCaP [7]): Dose-dependent effect
Activity (CWR22R [8]): Dose-dependent effect

SMILES: O=C(Nc1ccc([N+](=O)[O-])c(C(F)(F)F)c1)c1ccc(Sc2ccc(O)cc2)cc1
Ratio IC50 (DU-145 [1]): <=8
Activity (LNCaP [2]): Dose-dependent effect
Activity (DU-145 [3]): Dose-dependent effect
Ratio IC50 (CWR22R [4]): <=8
Ratio IC50 (VCaP [5]): <=8
Ratio IC50 (LNCaP [6]): <=8
Activity (VCaP [7]): Dose-dependent effect
Activity (CWR22R [8]): Dose-dependent effect

SMILES: O=C(Nc1ccc(S(F)(F)(F)(F)F)cc1)c1ccc(S(=O)(=O)c2ccc(O)cc2)cc1
Ratio IC50 (DU-145 [1]): <=8
Activity (LNCaP [2]): Dose-dependent effect
Activity (DU-145 [3]): Dose-dependent effect
Ratio IC50 (CWR22R [4]): <=8
Activity (HEK293): > 50%
Ratio IC50 (VCaP [5]): <=8
Ratio IC50 (LNCaP [6]): <=8
Activity (VCaP [7]): Dose-dependent effect
Activity (CWR22R [8]): Dose-dependent effect

SMILES: O=C(Nc1ccc(S(F)(F)(F)(F)F)cc1)c1ccc(Sc2ccc(O)cc2)cc1
Ratio IC50 (DU-145 [1]): <=8
Activity (LNCaP [2]): Dose-dependent effect
Activity (DU-145 [3]): Dose-dependent effect
Ratio IC50 (CWR22R [4]): <=8
Activity (HEK293): Toxic
Ratio IC50 (VCaP [5]): <=8
Ratio IC50 (LNCaP [6]): <=8
Activity (VCaP [7]): Dose-dependent effect
Activity (CWR22R [8]): Dose-dependent effect
